# Hep lipid drop = hepatic lipid droplet formation modulation; 240,000 tested, 0.4% active; inhibition, % at 6.5 µM; AML12 mouse hepatocytes, oleate lipid droplets, BODIPY imaging;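 active means lipid droplet intensity inhibited by at least 50%, with more than 500 cells counted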
#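 Assay system: AML12 hepatocytes (mouse) / Also added: 100 µM oleic acid challenge / Times: overnight treatment with compound plus oleate / Detection: high-content imaging of BODIPY-stained droplets and DAPI nuclei / Evaluation: % inhibition of lipid droplet signal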
# RGS4 act = potentiators or activators of RGS4; HEK293 M3R/inducible RGS4, carbachol calcium flux Fluo4; active compounds read low; B-score at 10 µM; 310,000 tested, 0.92% active; AID 463111;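 active means B-score of the integrated calcium signal more than 4 SD below the library mean, with starting fluorescence not abnormally high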;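 further: negative B-score means reduced calcium response which marks RGS4 activation or potentiation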
#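 Assay system: Inducible-RGS4 HEK293 cells carrying M3 receptor | Schedule: Compound preincubation 20 min at room temperature before agonist | Signal: Kinetic calcium fluorescence imaging with Fluo4-AM dye, 2 µM | Read-out basis: B score from integrated fluorescence ratio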
# MrgX1 agonist = agonists of human MrgX1 receptor. Q96LB2. MrgX1-HEK293 cells, Fluo-4 calcium fluorescence, agonist mode; active compounds read high. B-score at 10 µM. 310,000 tested, 0.44% active;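 active means calcium response B-score plate-corrected fluorescence ratio at least 3 library SD, with starting fluorescence B-score inside 5 SD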
#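 Test system: HEK293 cells stably expressing human MrgX1 receptor; Input: fifteen thousand cells per well; Dosing: compound delivered in addition one of three; Schedule: overnight seeding, then 1 h dark dye loading; Technique: Fluo-4 NW calcium fluorescence; Measure: B-scored fluorescence response ratio; Controls: positive and negative controls per plate.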
# MrgX1 PAM = human MrgX1 positive allosteric modulation, primary screen; MrgX1-HEK293, Fluo-4 calcium flux, FDSS; active compounds read high; B-score at 10 µM; 310,000 tested, 0.63% active; AID 588675;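 active means plate-corrected calcium response at least 3 library SD above typical, normal starting fluorescence, not activating the receptor alone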;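 further: compound read alongside a low EC10 to EC30 dose of BAM8-22 agonist; peak minus trough fluorescence over baseline measured at the second addition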
# MrgX1 antag = blocks BAM8-22 activation of human MrgX1 receptor; AID 588676; 310,000 tested, 1.3% active; MRGX1-HEK293 calcium flux, Fluo-4, BAM8-22 antagonism; active compounds read low; B-score at 10 µM; Q96LB2;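 active means calcium-response B-score plate-corrected more than 3 library SD below zero, starting fluorescence within 5 deviations, no agonist response on first addition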;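 further: peak minus trough fluorescence over baseline after final BAM8-22 challenge near maximal dose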
# RGS4 inh = human RGS4 inhibition. P49798. HEK293 M3R/RGS4 inducible, Fluo-4 calcium flux; active compounds read high; triggered by carbachol at its EC20. B-score at 10 µM. 310,000 tested, 0.45% active;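 active means B-score, a plate-corrected calcium signal, over three deviations above library mean, with baseline fluorescence within five deviations of library mean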;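 further: RGS4 expression induced by doxycycline in cells with stable M3 receptor; B-score is computed from the integrated fluorescence ratio over baseline after carbachol; higher B-score means a larger calcium signal and so more RGS4 inhibition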
# Target sequence (P49798 whole entry, looked up): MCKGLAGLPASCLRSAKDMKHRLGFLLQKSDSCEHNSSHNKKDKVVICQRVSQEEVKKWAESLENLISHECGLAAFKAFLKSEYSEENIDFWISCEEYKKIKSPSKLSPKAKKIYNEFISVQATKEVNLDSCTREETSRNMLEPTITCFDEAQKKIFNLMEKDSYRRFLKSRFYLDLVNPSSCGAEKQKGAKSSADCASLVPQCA
# Lipid drop inh = hepatic lipid droplet formation inhibition, confirmed | inhibition, % at 5.2 µM | AML12 mouse hepatocytes, BODIPY lipid droplet imaging; droplets induced with 100 µM oleic acid | 870 tested, 65% active | AID 463183 | shares compounds with Hep lipid drop;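 active means inhibition of lipid droplet metric at least 50%, with more than 300 cells in each of four replicates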;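 further: plate controls were DMSO with oleic acid for no effect and 5 µM Triacsin-C for full effect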
# AML12 cytotox = counter-screen for cytotoxicity in AML12 mouse hepatocytes; shares compounds with Hep lipid drop; DAPI nuclear morphology cytotoxicity imaging; active compounds read high; cells fed 100 µM oleate overnight; z-score at 5 µM; 870 tested, 3% active; AID 463200; in the data active means z-score above about 6.3;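 further: compound exposure lasted overnight at 37 °C before fixation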
# AML12 tox conf = AML12 hepatocyte cytotoxicity, confirmed | shares compounds with Hep lipid drop | AML12 mouse hepatocyte viability, ATP luminescence; cells loaded with 100 µM oleic acid | cytotoxicity, % at 50 µM | 530 tested, under 10 active;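 active means cytotoxicity above 50% in each of four replicates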;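 further: compound exposure lasted overnight at 37 °C before the ATP read; 0% = DMSO-treated cells and 100% = wells with no cells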
# Active calls of the source: *; i = inactive; x = not tested or not shown. Most compounds without a hit are left out; they make up all but 3.8% or so of the library.
SMILES,Hep lipid drop,RGS4 act,MrgX1 agonist,MrgX1 PAM,MrgX1 antag,RGS4 inh,Lipid drop inh,AML12 cytotox,AML12 tox conf
CCOc1ccc(C2=Nc3ccc(Br)cc3C(c3ccc(N4CCOCC4)cc3)=NN2)cc1,62*,i,i,i,i,i,23,-0.046,x
COCCCNC(=O)c1ccc2c(c1)nc(C)n2-c1cccc(C)c1,0,i,i,i,i,i,x,x,x
Cc1cc2ccccc2n2c(SCC(=O)Nc3ccc(S(=O)(=O)N4CCC(C)CC4)cc3)nnc12,-1,i,i,i,i,i,x,x,x
CC(C)Cn1c(SCC(=O)c2ccc(Cl)s2)nnc1-c1ccco1,x,i,i,i,i,i,x,x,x
Cc1noc(C)c1C(=O)Nc1ccc(F)cc1F,55*,i,i,i,i,i,28,-0.47,x
O=[N+]([O-])c1cc(Cl)ccc1N1CCN(c2cccc(C(F)(F)F)c2)CC1,64*,i,i,i,i,i,94*,0.54,0
CCN(CC(=O)Nc1c(F)cccc1F)C(=O)CCCc1c[nH]c2ccccc12,82*,i,i,i,i,i,105*,-0.5,8
CCOc1ccccc1N=Nc1c(C)[nH]n(-c2ccccc2)c1=O,76*,i,i,i,i,i,13,0.31,x
Cc1cccc(NC(=O)Cc2coc3ccc4ccccc4c23)n1,57*,i,i,i,i,i,88*,-0.14,14
COc1ccc(-c2cn[nH]c2-c2ccc(O)cc2O)cc1,-2,i,i,i,i,i,x,x,x
C/C(=N/NC(=O)CNC(=O)COc1ccccc1)c1ccc(Cl)cc1,-5,i,i,i,i,i,x,x,x
COc1cccc(-c2cn(-c3cccc(C(F)(F)F)c3)c(=S)[nH]2)c1,59*,i,i,i,i,i,2,0.35,x
Cc1nnc(SCC(=O)Nc2cc(-c3cc(C)c(C)cc3C)nn2-c2ccccc2)s1,78*,i,i,i,i,i,89*,-0.66,-7
CC(C)(C)C(=O)/C=c1\[nH]c(=O)/c(=C\c2ccc(F)cc2)s1,67*,i,i,i,i,i,98*,0.89,6
COc1ccc(-c2cc(-c3ccccc3)c(C#N)c(SCC(=O)O)n2)cc1,x,i,i,i,i,i,x,x,x
N/C(=N/O)c1nc(N2CCCC2)nc(N(c2ccccc2)c2ccccc2)n1,65*,i,i,i,i,i,107*,-0.9,8
COc1cccc(CNC(=O)CCNC(=O)C2CCN(S(=O)(=O)c3ccccc3)CC2)c1,60*,i,i,i,i,i,81*,-0.74,13
O=C1C2C(c3ccccc3)C=CC(c3ccccc3)C2C(=O)N1c1ccccn1 (configuration not stated),7,i,i,i,i,i,x,x,x
O=S(=O)(Nc1ccc(N2CCCCC2)cc1)c1ccc(F)c(F)c1,-6,i,i,i,i,i,x,x,x
O=C1ON=C(c2ccccc2)/C1=C\c1ccco1,4,i,i,i,i,i,x,x,x

# Source: PubChem BioAssay (several laboratories)
